This is one part of a sample in which hits are shown more often than they occur.
XiGFP reactiv = reactivates the inactive X chromosome in mouse fibroblasts | XiGFP mouse fibroblasts, % GFP-positive cells imaging, 3 d; cells co-treated with 5-aza-dC sensitizer; scaled so ellipticine positive control = 100% | AID 743238 | activation, % at 7.58 µM | actives 0.055% (n = 360,000);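 active = mean normalized replicate activation at least 10% and every replicate at or above 10%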;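 note: 0% = median of on-plate neutral control wells and 100% = ellipticine 6 µM median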
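Material: SV40-immortalized XiGFP fibroblast cells, line 68-5-11 | Buffer or medium: DMEM containing 5-aza-dC | Dosing: One concentration, pinned | Times: 3 d treatment, 15 min room-temperature fixation | Controls: Ellipticine 6 µM positive control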
E-selectin induc = E-selectin induction on HUVECs; P16581; HUVEC E-selectin immunofluorescence imaging; normalized: neutral wells 0, TNF-alpha wells 100; activation, % at 7.58 µM; actives 0.37% (n = 260,000);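 active = mean E-selectin-positive cell signal at least 10% of the positive control, reached in at least 60% of replicates, without over 20% cell loss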
Target sequence (P16581 whole entry, looked up): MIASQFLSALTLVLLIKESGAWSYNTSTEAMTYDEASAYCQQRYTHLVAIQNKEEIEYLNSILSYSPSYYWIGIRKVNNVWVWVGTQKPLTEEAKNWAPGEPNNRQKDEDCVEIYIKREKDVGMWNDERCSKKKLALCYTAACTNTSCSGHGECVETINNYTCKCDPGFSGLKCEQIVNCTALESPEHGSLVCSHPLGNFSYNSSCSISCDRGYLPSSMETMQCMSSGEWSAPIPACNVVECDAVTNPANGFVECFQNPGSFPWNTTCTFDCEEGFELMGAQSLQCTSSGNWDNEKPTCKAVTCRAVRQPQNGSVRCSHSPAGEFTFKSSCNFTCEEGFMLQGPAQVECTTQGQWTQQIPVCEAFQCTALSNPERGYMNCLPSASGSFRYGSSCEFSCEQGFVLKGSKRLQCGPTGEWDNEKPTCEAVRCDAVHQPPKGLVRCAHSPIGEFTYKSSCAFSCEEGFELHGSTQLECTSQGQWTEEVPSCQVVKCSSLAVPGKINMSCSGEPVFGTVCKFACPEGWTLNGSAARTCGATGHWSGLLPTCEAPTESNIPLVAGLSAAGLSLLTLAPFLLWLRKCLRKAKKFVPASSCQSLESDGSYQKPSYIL
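Material: HUVEC primary endothelial cells; Amount: 3,000 cells per well; Dosing: single concentration; Medium: EGM-2 growth medium on 0.1% gelatin-coated wells; Read-out basis: percent E-selectin-positive cells; Signal: immunofluorescence imaging; Control set: TNF-alpha, DMSO.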
* = called active by the depositor; . = not tested or not shown.

SMILES	XiGFP reactiv	E-selectin induc
C[C@@H]1CN([C@H](C)CO)C(=O)Cc2cc(NS(=O)(=O)c3cccs3)ccc2O[C@@H]1CN(C)S(=O)(=O)c1cccs1	0	0
COc1ccc(S(=O)(=O)Nc2ccc3c(c2)C(=O)N([C@@H](C)CO)C[C@@H](C)[C@@H](CN(C)C(=O)Nc2cccc4ccccc24)O3)cc1	0	53*
CCCCNc1ccc2c3c(cccc13)C(=O)N(CCCC)C2=O	123*	0
COc1ccc2c3c([nH]c2c1)[C@H](CO)N(Cc1ccccc1)CC31CCN(CC2CC2)CC1	0	-1
Cc1ccc(S(=O)(=O)N2CCN(C(=O)c3ccccc3OCc3c(C)noc3C)CC2)cc1	0	0
COC1=CC(=O)c2c(ccc3ncnc(N)c23)C1=O	19*	.
Cc1noc(C)c1S(=O)(=O)Nc1ccc2c(c1)C(=O)N([C@H](C)CO)C[C@H](C)[C@@H](CN(C)Cc1ccc(Cl)c(Cl)c1)O2	0	.
CCCN1C[C@H](C)[C@H](OC)CN(C)C(=O)c2ccc(NC(=O)c3ccccc3)cc2OC[C@@H]1C	0	0
COc1ccc(S(=O)(=O)Nc2ccc3c(c2)C(=O)N([C@@H](C)CO)C[C@@H](C)[C@H](CN(C)C(=O)Nc2cccc4ccccc24)O3)cc1	0	1
C/C(=N/NS(=O)(=O)c1cccc([N+](=O)[O-])c1)c1ccncc1	0	28*
O=C1N[C@H](c2ccccc2)COCc2cnnn2CC[C@H]1Cc1ccc(-c2ccccc2)cc1	0	.
CCn1nc(CC(=O)O)c2ccccc2c1=O	0	185*
O=C(O)CSc1ncccn1	53*	0
CN1C(=O)c2cc(NS(=O)(=O)c3ccccc3Cl)ccc2OC[C@H]2O[C@@H](CC(=O)Nc3cc(F)ccc3F)CC[C@@H]21	0	.
C[C@H]1COCn2nncc2CCCC(=O)N1	0	.
CCC(=O)Oc1ccc(NC(=O)c2ccco2)cc1	0	3
CCCNC(=O)N(C)C[C@@H]1Oc2ncc(C3=CCCC3)cc2C(=O)N([C@H](C)CO)C[C@H]1C	-1	58*
Cc1c(O)nc2ccccn2c1=O	0	71*
CNC[C@H]1OCCCC[C@@H](C)Oc2ccc(NS(=O)(=O)c3ccc(OC)cc3)cc2C(=O)N([C@@H](C)CO)C[C@@H]1C	0	0
COc1ccc2c3c(n(C)c2c1)[C@H](CO)N(CC1CC1)CC31CCN(C(=O)CC2CC2)CC1	0	.
C[C@H](CO)N1C[C@H](C)[C@@H](CN(C)CC2CCCCC2)Oc2ccc(NC(=O)NC3CCCCC3)cc2CC1=O	-1	0
COCCNC(=O)C[C@@H]1CC[C@H]2[C@@H](COC[C@@H](O)CN2S(=O)(=O)c2ccccc2C)O1	0	0
COc1ccc(S(=O)(=O)N(C)C[C@H]2Oc3ccc(NC(=O)Nc4ccc5c(c4)OCO5)cc3CC(=O)N([C@H](C)CO)C[C@H]2C)cc1	0	36*
COc1ccc(S(=O)(=O)Nc2cccc3c2O[C@@H](CN(C)C(=O)Nc2c(C)noc2C)[C@@H](C)CN([C@@H](C)CO)C3=O)cc1	0	-7
COc1ccc2c3c(n(C)c2c1)[C@H](CO)N(Cc1ccc(F)cc1)CC31CN(C)C1	0	0
SMILES	XiGFP reactiv	E-selectin induc
C[C@H]1CN([C@@H](C)CO)C(=O)Cc2cc(NS(=O)(=O)c3ccc(Cl)cc3)ccc2O[C@H]1CN(C)S(=O)(=O)c1ccc(F)cc1	0	0
CNC[C@@H]1Oc2ncccc2C(=O)N(C)C[C@@H]1C	0	.
O=S(=O)(CCN1CCOCC1)c1ccc(Cl)cc1	0	0
CCOCCCNC(=O)C(c1ccc(C)cc1)N(Cc1cccs1)C(=O)c1ccccn1 (stereo not given)	26*	.
O=C(Cc1ccccc1)N1CC(=O)N2[C@H](C1)[C@@H](c1ccc(-c3cccc(F)c3)cc1)[C@@H]2CO	0	0
Cc1ccc(C(OCC(O)CN2CCCCC2)c2ccccc2)cc1 (stereo not given)	0	0
CCOCCCNC(=O)C(c1ccc(Cl)cc1)N(Cc1cccs1)C(=O)c1ccccn1 (stereo not given)	0	.
C/C(=N\Nc1ncnc2sc(C)c(C)c12)c1ccccn1	85*	.
COc1ccc([C@H]2CC=CC[C@H](C)Oc3ccccc3C(=O)N(C)[C@@H](C)C(=O)N2)c(OC)c1 (mixture of isomers)	0	.
Cc1c(CC(=O)O)c(=O)oc2cc3occ(-c4ccccc4)c3cc12	0	0
C[C@@H]1CCCCO[C@@H](CN(C)C(=O)NC2CCCCC2)[C@H](C)CN([C@H](C)CO)C(=O)c2cc(NC(=O)NC3CCCCC3)ccc2O1	0	0
O=C(c1ccccc1)N1CC(=O)N2[C@H](CO)[C@H](c3ccc(/C=C/c4ccccc4)cc3)[C@H]2C1	0	.
Cc1ccn2c(=O)nc(SCC(=O)N3CCCc4ccccc43)nc2c1	0	.
C=CCn1c(SCC(C)=O)nc2sc3c(c2c1=O)CCC3	0	0
FC(F)(F)c1ccc2c(c1)N1CCCC1CN2 (stereo not given)	0	58*
COc1ccc2c3c([nH]c2c1)[C@@H](CO)N(C(=O)c1ccc(F)cc1)CC31CN(C)C1	0	0
COc1cccc2c1C(=O)c1c(O)c3c(c(O)c1C2=O)C[C@@](O)(C(=O)CO)C[C@@H]3O[C@H]1C[C@H](N)[C@H](O)[C@H](C)O1	3	58*
CCC(OC(=O)c1nsc(Cl)c1Cl)C(=O)NCc1ccco1 (stereo not given)	.	-1
C[C@@H]1CN([C@@H](C)CO)C(=O)c2cc(NC(=O)CCCCCC(=O)Nc3ccccc3N)ccc2O[C@H]1CN(C)C(=O)Nc1ccc2c(c1)OCO2	0	105*
COc1ccc2c3c([nH]c2c1)[C@H](CO)N(Cc1nccs1)CC31CCN(Cc2nccs2)CC1	0	.
CC(=O)Nc1cccc(C(=O)Nc2cccc(S(=O)(=O)NCc3ccco3)c2)c1	0	-1
COc1ccc(NC(=O)Nc2cccc3c2O[C@H](CN(C)C(=O)NC2CCCCC2)[C@H](C)CN([C@@H](C)CO)C3=O)cc1	-1	1
C[C@H](CO)N1C[C@H](C)[C@@H](CN(C)S(C)(=O)=O)Oc2ccc(NS(=O)(=O)c3cccs3)cc2C1=O	0	429*
C[C@H](CO)N1C[C@H](C)[C@H](CN(C)S(=O)(=O)c2ccccc2)Oc2ccc(NC(=O)Nc3ccc(F)cc3)cc2CC1=O	0	41*
Cc1c(C(=O)NC(=S)NCC(C)C)oc2ccccc12	0	0
SMILES	XiGFP reactiv	E-selectin induc
CCOc1ccc(S(=O)(=O)Nc2cc(SCC(=O)O)c(O)c3ccccc23)cc1	0	.
CN(C(=O)COC(=O)c1n[nH]c2ccccc12)c1ccccc1	0	.
NC1=NC(=O)/C(=C/c2cccc(F)c2)S1	0	54*
CCS(=O)(=O)N[C@H]1C=C[C@@H](CC(=O)NCc2ccc(Cl)cc2)O[C@H]1CO	0	0
COc1ncnc(OC)c1S(=O)(=O)NCc1ccccc1	0	50*
COc1ccc(C[C@@H]2CCn3nncc3COC[C@H](c3ccccc3)NC2=O)cc1	0	.

Screening data (PubChem)
